Values belong to the molecule of their own block, whether it stands above or below them. The source made the active and inactive calls. The rule behind the calls is not given here.
Legend:
[1] = target: Galectin-9 (Homo sapiens) (UniProt O00182); experiment: Ratio IC50 for lactose to compound for galectin-9 binding to biotinylated neoglycoprotein with p-isothiocyanatophynyl lactoside assessed as lectin-neoglycoprotein complex formation after 1 hr by spectrophotometrically relative to lactose
How it was run: (§1)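 Lactosylated BSA (p-isothiocyanatophenyl lactoside, about 26 sugars per carrier) was adsorbed to wells from PBS overnight at 4 °C. Biotinylated lectin, at a concentration from titration, was incubated 1 h at 37 °C with up to nine compound concentrations. Bound lectin was read spectrophotometrically. Glycocluster concentration was normalized to sugar content, and lactose served as internal reference. Triplicates were run in up to five series.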

[2] = tested on: Jurkat; experiment: Inhibition of Viscum album agglutinin binding to biotinylated lectin at cell surface of human Jurkat T-cells at 2.5 ug/ml by fluorometric analysis; assay type: cell-based
How it was run: (§2)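 Biotinylated mistletoe lectin (VAA, purified from dried leaves on lactosylated Sepharose) was bound to 5 × 10⁴ Jurkat cells per assay at 2.5 µg/ml, with or without compound. Staining was detected with a fluorescent second-step reagent by flow cytometry, as percent positive cells and mean fluorescence intensity. Controls were lactose/galactose, non-cognate sugars for osmolarity, and omission of labeled lectin.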

[3] = target: Galectin-3 (Homo sapiens) (UniProt P17931); experiment: Inhibition of galectin-3 binding to biotinylated lectin at cell surface of human Jurkat T-cells at 1 mM by fluorometric analysis relative to lactose; assay type: cell-based
Sequence of Galectin-3 (Homo sapiens) (P17931 whole entry): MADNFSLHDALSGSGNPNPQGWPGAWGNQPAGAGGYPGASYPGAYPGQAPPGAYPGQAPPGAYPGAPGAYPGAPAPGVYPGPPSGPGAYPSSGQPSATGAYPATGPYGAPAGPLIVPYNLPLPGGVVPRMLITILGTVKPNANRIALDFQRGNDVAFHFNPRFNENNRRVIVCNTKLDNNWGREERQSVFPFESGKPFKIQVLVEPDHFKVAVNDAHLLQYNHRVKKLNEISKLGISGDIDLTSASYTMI
How it was run: (§3)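 Recombinant biotinylated galectin-3, at a concentration set by titration, was bound to 5 × 10⁴ Jurkat or SW480 cells per assay, with or without compound. Lactose was run in parallel as reference. A fluorescent second-step reagent gave percent positive cells and mean fluorescence intensity by flow cytometry. Negative controls omitted labeled lectin, and non-cognate sugars served as osmolarity controls.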

[4] = target: Galectin-9 (Homo sapiens) (UniProt O00182); experiment: Inhibition of galectin-9 binding to biotinylated lectin at cell surface of human SW480 cells at 2 mM by fluorometric analysis; assay type: cell-based
How it was run: (§4)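 Biotinylated recombinant galectin-8 (1 µg/ml) or galectin-9 (40 µg/ml) was bound to 5 × 10⁴ SW480 cells per assay, with or without compound at 2 mM. Lactose was run in parallel. Staining via a fluorescent second-step reagent was quantified as percent positive cells and mean fluorescence intensity. Controls were omission of lectin and non-cognate sugars.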

[5] = target: T1, Galectin-8 (Homo sapiens) (UniProt O00214); experiment: (§5) Inhibition of galectin-8 binding to biotinylated lectin at cell surface of human SW480 cells at 2 mM by fluorometric analysis; assay type: cell-based; how it was run: as §4
T1 sequence (whole entry): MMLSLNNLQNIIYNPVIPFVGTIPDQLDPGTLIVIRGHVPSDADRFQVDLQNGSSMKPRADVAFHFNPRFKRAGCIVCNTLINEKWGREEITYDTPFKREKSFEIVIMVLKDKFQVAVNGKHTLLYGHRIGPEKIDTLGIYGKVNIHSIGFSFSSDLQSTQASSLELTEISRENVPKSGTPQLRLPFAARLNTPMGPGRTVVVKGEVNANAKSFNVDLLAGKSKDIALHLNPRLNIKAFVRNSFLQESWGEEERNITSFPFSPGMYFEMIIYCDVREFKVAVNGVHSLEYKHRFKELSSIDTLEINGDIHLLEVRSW

[6] = target: Galectin-3 (Homo sapiens) (UniProt P17931); experiment: Ratio IC50 for lactose to compound for galectin-3 binding to biotinylated neoglycoprotein with p-isothiocyanatophynyl lactoside assessed as lectin-neoglycoprotein complex formation after 1 hr by spectrophotometric analysis; how it was run: as §1
[7] = tested on: Viscum album; experiment: Ratio IC50 for lactose to compound for Viscum album agglutinin binding to biotinylated neoglycoprotein with p-isothiocyanatophynyl lactoside assessed as lectin-neoglycoprotein complex formation after 1 hr by spectrophotometric analysis; how it was run: as §1
[8] = target: T1, Galectin-8 (Homo sapiens); experiment: Ratio IC50 for lactose to compound for galectin-8 binding to biotinylated neoglycoprotein with p-isothiocyanatophynyl lactoside assessed as lectin-neoglycoprotein complex formation after 1 hr by spectrophotometric analysis; how it was run: as §1
[9] = target: Galectin-1 (Homo sapiens) (UniProt P09382); experiment: Ratio IC50 for lactose to compound for galectin-1 binding to biotinylated neoglycoprotein with p-isothiocyanatophynyl lactoside assessed as lectin-neoglycoprotein complex formation after 1 hr by spectrophotometric analysis; how it was run: as §1
Sequence of Galectin-1 (Homo sapiens) (P09382 whole entry): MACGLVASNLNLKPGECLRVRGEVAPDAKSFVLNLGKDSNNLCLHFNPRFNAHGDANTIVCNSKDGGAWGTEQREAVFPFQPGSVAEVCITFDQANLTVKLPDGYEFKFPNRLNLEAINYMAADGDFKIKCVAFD

[10] = target: Galectin-3 (Homo sapiens) (UniProt P17931); experiment: Inhibition of galectin-3 binding to biotinylated lectin at cell surface of human SW480 cells at 15 uM by fluorometric analysis; assay type: cell-based; how it was run: as §3
[11] = target: Galectin-3 (Homo sapiens) (UniProt P17931); experiment: Inhibition of galectin-3 binding to biotinylated lectin at cell surface of human Jurkat T-cells at 15 uM by fluorometric analysis; assay type: cell-based; how it was run: as §3
[12] = Cytotoxicity against human SW480 cells assessed as growth inhibition at 1 mM after 48 hrs by MTT assay; assay type: cell-based; conditions: read-out: GI
How it was run: (§6)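 SW480 human colon adenocarcinoma cell aliquots were cultured 48 h with no addition (control) or with test compound added to the medium at 1, 2, 5 or 10 mM. Galactose and lactose were run as controls. Growth was read spectrophotometrically with MTT (0.5 mg/ml) and expressed relative to the untreated control. Triplicates were run in three independent series.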

[13] = (§7) Cytotoxicity against human SW480 cells assessed as cell viability at 2 mM after 48 hrs by MTT assay; assay type: cell-based; conditions: SW480 cells, read-out: GI; how it was run: as §6
[14] = target: Galectin-3 (Homo sapiens) (UniProt P17931); experiment: Inhibition of galectin-3 binding to biotinylated lectin at cell surface of human Jurkat T-cells at 2 mM by fluorometric analysis; assay type: cell-based; how it was run: as §3
[15] = target: Galectin-3 (Homo sapiens) (UniProt P17931); experiment: Inhibition of galectin-3 binding to biotinylated lectin at cell surface of human SW480 cells at 100 uM by fluorometric analysis; assay type: cell-based; how it was run: as §3
[16] = target: Galectin-3 (Homo sapiens) (UniProt P17931); experiment: Inhibition of galectin-3 binding to biotinylated lectin at cell surface of human Jurkat T-cells at 100 uM by fluorometric analysis; assay type: cell-based; how it was run: as §3
[17] = target: Galectin-8 (Homo sapiens) (UniProt O00214); experiment: as §5; assay type: cell-based; how it was run: as §4; remark: listed apart in the source
[18] = tested on: SW480; experiment: as §7; assay type: cell-based; conditions: sw480, 48 h, 2000 µM; how it was run: as §6
[19] = Cytotoxicity against human SW480 cells assessed as growth inhibition at 5 mM after 48 hrs by MTT assay; assay type: cell-based; conditions: read-out: GI; how it was run: as §6
[20] = tested on: Jurkat; experiment: Inhibition of Viscum album agglutinin binding to biotinylated lectin at cell surface of human Jurkat T-cells at 1 mM by fluorometric analysis; assay type: cell-based; how it was run: as §2

Sequence of Galectin-9 (Homo sapiens) (O00182 whole entry): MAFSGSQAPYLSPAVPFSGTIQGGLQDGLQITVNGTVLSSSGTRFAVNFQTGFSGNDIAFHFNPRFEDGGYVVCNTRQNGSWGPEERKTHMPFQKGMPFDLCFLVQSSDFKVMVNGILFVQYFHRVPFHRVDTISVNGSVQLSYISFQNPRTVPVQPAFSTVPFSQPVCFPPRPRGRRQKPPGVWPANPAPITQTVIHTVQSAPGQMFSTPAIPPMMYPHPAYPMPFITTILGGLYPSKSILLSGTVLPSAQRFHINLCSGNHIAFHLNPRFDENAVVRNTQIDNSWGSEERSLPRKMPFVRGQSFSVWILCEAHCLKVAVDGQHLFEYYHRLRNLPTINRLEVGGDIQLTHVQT

Molecule: C/C=C/[C@@H]1O[C@H](CO)[C@H](O)[C@H](O)[C@H]1O
Activity [18]: Non-toxic
inhibition at 48 h, 5000 µM [19]: 50%

Molecule: Cc1nc(NS(=O)(=O)c2ccc3ccccc3c2)sc1[C@@H]1O[C@H](CO)[C@H](O)[C@H](O)[C@H]1O
Activity [18]: Non-toxic
inhibition at 48 h, 5000 µM [19]: 50%

Molecule: COc1ccc(C(=O)Nc2nc(C)c([C@@H]3O[C@H](CO)[C@H](O)[C@H](O)[C@H]3O)s2)cc1
Activity [18]: Non-toxic
inhibition at 48 h, 5000 µM [19]: 50%

Molecule: O=S(=O)(O)OCc1cn([C@H]2[C@@H](O)[C@@H](CO)O[C@@H](Sc3nc4ccccc4s3)[C@@H]2O)nn1
Ratio IC50 [1]: 1.4

Molecule: Cc1nc(NC(=O)c2ccccc2)sc1[C@@H]1O[C@H](CO)[C@H](O)[C@H](O)[C@H]1O
inhibition [20]: Active
Ratio IC50 [6]: 1.3
Ratio IC50 [7]: 1.2

Molecule: Cc1nc(NC(=O)Cc2ccccc2)sc1[C@@H]1O[C@H](CO)[C@H](O)[C@H](O)[C@H]1O
inhibition [20]: Active
Ratio IC50 [6]: 1.1
Ratio IC50 [7]: 1.3

Second part, led by results:

Ratio IC50 [1]: 5.1
fold change (FC) [3]: 7
inhibition [4]: Active
inhibition [5]: Active
Ratio IC50 [6]: 6.2
Ratio IC50 [7]: 2.2
Ratio IC50 [8]: 4.6
Ratio IC50 [9]: 1.8
Molecule: O=C(CCSCCC(F)(F)C(F)(F)C(F)(F)C(F)(F)C(F)(F)C(F)(F)C(F)(F)C(F)(F)F)NC(CO[C@@H]1O[C@H](CO)[C@H](O)[C@H](O)[C@H]1O)(CO[C@@H]1O[C@H](CO)[C@H](O)[C@H](O)[C@H]1O)CO[C@@H]1O[C@H](CO)[C@H](O)[C@H](O)[C@H]1O
inhibition [2]: Active

inhibition [10]: Active
Ratio IC50 [1]: 7.7
fold change (FC) [3]: 7
inhibition [4]: Active
inhibition [11]: Active
inhibition [5]: Active
Ratio IC50 [6]: 8.4
Ratio IC50 [7]: 6.2
Ratio IC50 [8]: 6.9
Molecule: O=C(NCc1cn([C@@H]2O[C@H](CO)[C@H](O[C@@H]3O[C@H](CO)[C@H](O)[C@H](O)[C@H]3O)[C@H](O)[C@H]2O)nn1)c1cc(C(=O)NCc2cn([C@@H]3O[C@H](CO)[C@H](O[C@@H]4O[C@H](CO)[C@H](O)[C@H](O)[C@H]4O)[C@H](O)[C@H]3O)nn2)cc(C(=O)NCc2cn([C@@H]3O[C@H](CO)[C@H](O[C@@H]4O[C@H](CO)[C@H](O)[C@H](O)[C@H]4O)[C@H](O)[C@H]3O)nn2)c1
inhibition [2]: Active
inhibition at 48 h, 1000 µM [12]: 75%
inhibition at 48 h, 2000 µM [13]: 58%

inhibition [14]: inactive
Molecule: C=C(C[C@@H]1O[C@H](CO)[C@H](O)[C@H](O)[C@H]1O)c1cccc([N+](=O)[O-])c1

inhibition [15]: Active
inhibition [14]: inactive
inhibition [4]: Active
inhibition [16]: Active
inhibition [17]: Active
Molecule: LACTOSE, ANHYDROUS

Ratio IC50 [6]: 1.8
Molecule: C#CCO[C@H]1[C@@H](O)[C@@H](CO)O[C@@H](Sc2ccccc2C(=O)OC)[C@@H]1O
inhibition at 48 h, 1000 µM [12]: 10%

Ratio IC50 [7]: 1.9
Molecule: OC[C@@H]1O[C@H](C/C=C/c2cccc(/C=C/C[C@@H]3O[C@H](CO)[C@H](O)[C@H](O)[C@H]3O)c2)[C@@H](O)[C@H](O)[C@@H]1O

Ratio IC50 [6]: 1.4
Molecule: O=C(O)c1cn([C@H]2[C@@H](O)[C@@H](CO)O[C@@H](Sc3nc4ccccc4s3)[C@@H]2O)nn1
inhibition at 48 h, 1000 µM [12]: 70%
inhibition at 48 h, 2000 µM [13]: 40%

Ratio IC50 [1]: 1.7
inhibition [4]: Active
inhibition [5]: Active
Ratio IC50 [6]: 1.6
Ratio IC50 [8]: 2.2
Molecule: CC(C)(C)C(=O)c1cc(CO[C@@H]2O[C@H](CO)[C@H](O[C@@H]3O[C@H](CO)[C@H](O)[C@H](O)[C@H]3O)[C@H](O)[C@H]2O)on1

— ChEMBL document CHEMBL1817612, “Inhibitory potential of chemical substitutions at bioinspired sites of β-D-galactopyranose on neoglycoprotein/cell surface binding of two classes of medically relevant lectins” (Bioorg Med Chem, 2011)
